Screening results from PubChem.
GASC1 inh: inhibitors of GASC-1 (KDM4C) histone demethylase, primary screen, biochemical, single concentration HTS; inhibition, % at 12.5 µM; GST-KDM4C 2-372, H3K9me3 peptide, LANCE TR-FRET; 96,000 compounds, 0.15% hits; Lysine-specific demethylase 4C (Homo sapiens), Q9H3R0;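 active = mean replicate inhibition above about 25%, with at least 55% of replicates also reaching it, limit read from the data, passing the limit was not always enough; inconclusive = only one of those two conditions met; inactive = neither condition met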
Target sequence (Q9H3R0 2-372 limits assumed): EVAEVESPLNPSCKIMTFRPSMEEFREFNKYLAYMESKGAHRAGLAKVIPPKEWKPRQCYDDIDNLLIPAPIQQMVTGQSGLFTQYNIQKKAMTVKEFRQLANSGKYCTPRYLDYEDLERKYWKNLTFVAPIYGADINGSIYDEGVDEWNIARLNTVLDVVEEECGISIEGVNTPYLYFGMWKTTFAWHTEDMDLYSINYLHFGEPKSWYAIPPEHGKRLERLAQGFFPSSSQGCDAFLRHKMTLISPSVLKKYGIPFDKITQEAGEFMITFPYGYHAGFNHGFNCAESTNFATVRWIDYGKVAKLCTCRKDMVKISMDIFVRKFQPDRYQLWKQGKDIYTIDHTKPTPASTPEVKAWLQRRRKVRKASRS
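Compound: one test concentration per compound; Material: GST-GASC-1 enzyme fragment 2-372; Amount: GASC-1 enzyme at 10 nM final in reaction; Also added: H3K9me3 peptide substrate, Fe(II), 2-oxoglutarate; Technique: LANCE TR-FRET; Times: 30 min demethylation and 1 h detection at room temperature.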
T cruzi growth-1: T. cruzi intracellular proliferation inhibitors, primary screen, cell-based, beta-gal Tulahuen parasites, NIH3T3 host, luminescence; 77,000 compounds, 5.9% hits; inhibition, % at 8.34 µM; T. cruzi beta-gal in NIH3T3, GalScreen luminescence, 90 h; AID 624255, 2012;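 active = mean inhibition above about 93%, with at least 55% of replicates each passing it, limit read from the data, passing the limit was not always enough; inconclusive = only one of those two conditions holds; inactive = neither condition holds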
IDH1 R132H inh: inhibitors of IDH1 R132H reductase, primary screen, biochemical, plate reader, single point | Isocitrate dehydrogenase [NADP] cytoplasmic (Homo sapiens), O75874 | diaphorase/resazurin fluorescence, 60 min | inhibition, % at 10 µM | 70,000 compounds, 0.18% hits | AID 624101, 2012; in the data active = inhibition above about 34%; inconclusive = no clear call, values can overlap the other calls; inactive = below about 11%;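 also: 0% = DMSO and 100% = no enzyme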
T cruzi growth-2: T. cruzi intracellular proliferation inhibitors, confirmation, cell-based, NIH3T3 host, beta-gal parasite, luminescence, cherry-pick | shares compounds with T cruzi growth-1 | inhibition, % at 8.35 µM | AID 651739, 2012 | T. cruzi beta-gal in NIH3T3, GalScreen luminescence, 90 h | 5,600 compounds, 72% hits;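 active = mean replicate inhibition above about 95% and at least 55% of replicates individually reaching it, limit read from the data; inconclusive = only one of the two criteria is met; inactive = neither criterion is met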
T cruzi growth-3: inhibitors of intracellular T. cruzi replication, confirmation, NIH3T3 host cells, beta-gal parasites, cherry-pick, set 2; shares compounds with T cruzi growth-1; T. cruzi beta-gal in NIH3T3, GalScreen luminescence, 90 h; inhibition, % at 2.09 µM; 5,600 compounds, 21% hits; AID 651740, 2012;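 active = mean inhibition above about 95%, with at least 55% of replicates also reaching it, limit read from the data; inconclusive = meets just one of the two conditions; inactive = meets neither condition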;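 also: plate controls were neutral control median for no effect and positive control median for full effect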
NIH3T3 tox: cytotoxicity in mouse NIH/3T3 fibroblasts, confirmation, cytotoxicity control for T. cruzi proliferation inhibitor project, cell-based, cherry-pick, single point; shares compounds with T cruzi growth-1; cytotoxicity (signal decrease), % at 8.35 µM; 5,600 compounds, 14% hits; AID 651742, 2012; NIH/3T3 viability, CellTiter-Glo ATP luminescence, 90 h;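 active = mean signal decrease across replicates above about 35% based on untreated-well scatter, with enough replicates individually passing, limit read from the data; inconclusive = no rule stated though some were filed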;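 also: 0% = median of neutral control wells and 100% = median of positive control wells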
3T3 cytotox 2: NIH/3T3 fibroblast cytotoxicity, confirmation, cytotoxicity control, cell-based, cherry-pick, single point, set 2; shares compounds with T cruzi growth-1; NIH/3T3 viability, CellTiter-Glo ATP luminescence, 90 h; inhibition, % at 24.9 µM; 5,600 compounds, 56% hits; AID 651744, 2012;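 active = mean loss of cell viability signal at or above a set limit, and enough replicates individually reaching it; inconclusive = meets only the mean limit or only the replicate share; inactive = meets neither condition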;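 also: 0% = median of neutral control wells and 100% = median of positive control wells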
The depositor's hits bear a star; u = inconclusive; x = not tested or not shown. The sample as a whole holds a higher share of hits than the screen did.

SMILES | GASC1 inh | T cruzi growth-1 | IDH1 R132H inh | T cruzi growth-2 | T cruzi growth-3 | NIH3T3 tox | 3T3 cytotox 2
OC[C@H]1Nc2ccc(-c3cccc(F)c3)cc2[C@H]2[C@@H]1CCN2Cc1ccc(F)cc1 | 1 | 94 | x | x | x | x | x
COc1ccc(OC)c2c(C)cc(Cl)nc12 | x | x | -1 | x | x | x | x
CC(C)C#Cc1ccc([C@H]2[C@@H](C#N)N(C(=O)c3cccc(F)c3)[C@@H]2CO)cc1 | 1 | 98* | x | 99* | 108* | 4 | 38
Cc1ccc(-n2c(C)nnc2SCC(=O)Nc2ccc(Cl)c(C(F)(F)F)c2)cc1 | x | x | 1 | x | x | x | x
Cc1ccccc1-c1ccc([C@H]2[C@@H](CO)N3CCCCN(C(=O)Nc4ccc(F)cc4)C[C@@H]23)cc1 | -1 | 104* | x | 107* | 94 | 1 | 56*
C[C@@H]1CN([C@H](C)CO)C(=O)c2cc(NC(=O)Nc3ccc(F)cc3)ccc2O[C@@H](C)CCCCO[C@@H]1CN(C)S(=O)(=O)c1cccs1 | -1 | -47 | x | x | x | x | x
COc1ccccc1C#Cc1ccc([C@@H]2[C@H](CO)N3CCCCN(S(C)(=O)=O)C[C@@H]23)cc1 | 2 | 91 | x | x | x | x | x
CC(C)CC#Cc1ccc2c(c1)O[C@H](CN(C)CC1CC1)[C@H](C)CN([C@H](C)CO)S2(=O)=O | -2 | 105* | -1 | 108* | 63 | 13 | 106*
C[C@H]1CN([C@@H](C)CO)C(=O)c2cccc(NC(=O)CCCCCC(=O)Nc3ccccc3N)c2O[C@@H]1CN(C)S(=O)(=O)c1ccc(Cl)cc1 | -3 | 106* | 1 | 105* | 69 | 31 | 21
C[C@H](CO)N1C[C@H](C)[C@@H](CN(C)Cc2ccc(-c3ccccc3)cc2)Oc2c(NC(=O)c3ccncc3)cccc2C1=O | 1 | 102* | x | 105* | 98* | 49* | 36*
C[C@@H]1CCCCO[C@H](CN(C)C(=O)Nc2ccc(C(F)(F)F)cc2)[C@H](C)CN([C@H](C)CO)C(=O)c2cc(N(C)C)ccc2O1 | -4 | 57 | 1 | x | x | x | x
CO[C@H]1CN(C)C(=O)c2cc(NS(=O)(=O)c3cccc(F)c3)ccc2OC[C@H](C)N(Cc2cc(F)ccc2F)C[C@H]1C | -1 | 115* | -1 | 108* | 74 | -18 | 105*
C[C@@H]1CCCCO[C@H](CN(C)CC2CC2)[C@H](C)CN([C@@H](C)CO)C(=O)c2cc(NC(=O)Nc3ccc(C(F)(F)F)cc3)ccc2O1 | -2 | 69 | x | x | x | x | x
C[C@@H]1CN([C@H](C)CO)C(=O)c2cc(C#CCN(C)C)cnc2O[C@H]1CN(C)Cc1ccccc1F | 4 | 101* | 0 | 83 | 29 | 15 | 5
Cc1nnc(SCC(=O)Nc2ccc(Br)c(C)c2C)s1 | x | x | 0 | x | x | x | x
COc1cc(-c2nnc(SCC(N)=O)n2C)cc(OC)c1OC | x | x | 0 | x | x | x | x
CCCC#Cc1cnc2c(c1)C(=O)N([C@@H](C)CO)C[C@H](C)[C@@H](CN(C)C(=O)Cc1ccncc1)O2 | -1 | 44 | 51* | x | x | x | x
O=C(CCN1C(=O)c2ccccc2C1=O)Nc1ccc([N+](=O)[O-])cc1 | x | x | 0 | x | x | x | x
CCCC#Cc1ccc2c(c1)O[C@H](CN(C)Cc1ccccc1)[C@H](C)CN([C@H](C)CO)S2(=O)=O | -1 | x | -1 | x | x | x | x
O=S(=O)(c1cccs1)N1CCCCN2[C@H](CO)[C@@H](c3ccc(Br)cc3)[C@H]2C1 | -2 | 92 | x | x | x | x | x
CCCC#Cc1ccc2c(c1)O[C@H](CN(C)C(=O)C1CCC1)[C@@H](C)CN([C@H](C)CO)S2(=O)=O | 2 | u | 0 | u | 42 | -11 | 4
